Reference: ChEMBL document CHEMBL3286138, “Petasin activates AMP-activated protein kinase and modulates glucose metabolism” (J Nat Prod, 2014)
Each block holds one molecule with its values, some of them ahead of it. The source made the active and inactive calls. The rule behind the calls is not given here.

Legend:
Mus musculus [1] = test: Activation of AMPK in C57BL/6J mouse liver assessed as phosphorylated ACC level at 200 mg/kg, po after 2 hrs by Western blot analysis; format: functional, organism-based; design: dose 200 mg/kg
Outline: (§1)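 Male C57BL/6J mice (10 weeks), fasted 4 h, given a single oral dose of 200 mg/kg in 0.5% carboxymethyl cellulose with 0.5% polyoxyethylene sorbitan. Dissected under chloral hydrate anesthesia (500 mg/kg ip) 2 h later. Liver, epididymal white adipose and quadriceps were homogenized in RIPA buffer and immunoblotted for p-AMPKα (Thr172) and p-ACC (Ser79). Signals normalized to α-tubulin; mean ± SE, 5 mice; Student's t test against vehicle.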

Mus musculus [2] = test: Activation of AMPK in C57BL/6J mouse white adipose tissue at 200 mg/kg, po after 2 hrs by Western blot analysis; format: functional, organism-based; design: dose 200 mg/kg; outline: as §1
Mus musculus [3] = test: Activation of AMPK in C57BL/6J mouse white adipose tissue assessed as phosphorylated ACC level at 200 mg/kg, po after 2 hrs by Western blot analysis; format: functional, organism-based; design: dose 200 mg/kg; outline: as §1
Mus musculus [4] = test: Activation of AMPK in C57BL/6J mouse skeletal muscle at 200 mg/kg, po after 2 hrs by Western blot analysis; format: functional, organism-based; design: dose 200 mg/kg; conditions: Muscle tissue; outline: as §1
Mus musculus [5] = test: Activation of AMPK in glucose loaded C57BL/6J mouse assessed as decrease of AUC of blood glucose level at 100 to 200 mg/kg, po after 1 hr by oral glucose tolerance test; format: functional, organism-based
Outline: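 Male C57BL/6J mice, fasted 15 h, dosed orally at 100 or 200 mg/kg. Glucose (1 M solution, 1 g/kg) given orally 60 min later. Tail-vein blood glucose read at 0, 15, 30, 45, 60, 90 and 120 min, and AUC calculated from the curve. Mean ± SE, 5 mice; one-way ANOVA with Dunnett's test against vehicle.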

Mus musculus [6] = test: Activation of AMPK in glucose loaded C57BL/6J mouse assessed as decrease of AUC of blood glucose level at 500 mg/kg, po after 1 hr by oral glucose tolerance test; format: functional, organism-based; design: dose 500 mg/kg
H4IIE [7] = test: Activation of AMPK in rat H4IIE cells assessed as increase of AMP level by spectrophotometric analysis; format: cell-based
Outline: (§2)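 Serum-starved H4IIE hepatoma cells, differentiated C2C12 myotubes and differentiated 3T3-L1 adipocytes were exposed 1, 2 and 2 h respectively. Cells were lysed in Tris/SDS/glycerol, nuclease-digested, perchloric acid-extracted and neutralized. ATP, ADP and AMP were separated by C18 HPLC in phosphate buffer at pH 6.2, 40 °C, with detection at […]. AMP/ATP and ADP/ATP ratios were calculated from these levels; mean ± SE, n = 3.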

3T3-L1 [8] = test: Activation of AMPK in mouse 3T3L1 cells assessed as increase of AMP level by spectrophotometric analysis; format: cell-based; outline: as §2
C2C12 [9] = test: Activation of AMPK in mouse C2C12 cells assessed as increase of AMP level by spectrophotometric analysis; format: cell-based; outline: as §2
H4IIE [10] = test: Activation of AMPK in rat H4IIE cells assessed as increase of ADP level by spectrophotometric analysis; format: cell-based; outline: as §2
3T3-L1 [11] = test: Activation of AMPK in mouse 3T3L1 cells assessed as increase of ADP level by spectrophotometric analysis; format: cell-based; outline: as §2
C2C12 [12] = test: Activation of AMPK in mouse C2C12 cells assessed as increase of ADP level by spectrophotometric analysis; format: cell-based; outline: as §2
H4IIE [13] = test: Activation of AMPK in rat H4IIE cells assessed as decrease of ATP level by spectrophotometric analysis; format: cell-based; outline: as §2
3T3-L1 [14] = test: Activation of AMPK in mouse 3T3L1 cells assessed as decrease of ATP level by spectrophotometric analysis; format: cell-based; outline: as §2
C2C12 [15] = test: Activation of AMPK in mouse C2C12 cells assessed as decrease of ATP level by spectrophotometric analysis; format: cell-based; outline: as §2
H4IIE [16] = test: Activation of AMPK in rat H4IIE cells assessed as increase of AMP/ATP ratio level after 1 hr by spectrophotometric analysis; format: cell-based; outline: as §2
3T3-L1 [17] = test: Activation of AMPK in mouse 3T3L1 cells assessed as increase of AMP/ATP ratio level after 2 hrs by spectrophotometric analysis; format: cell-based; outline: as §2
C2C12 [18] = test: Activation of AMPK in mouse C2C12 cells assessed as increase of AMP/ATP ratio level after 2 hrs by spectrophotometric analysis; format: cell-based; outline: as §2
H4IIE [19] = test: Activation of AMPK in rat H4IIE cells assessed as increase of ADP/ATP ratio level after 1 hr by spectrophotometric analysis; format: cell-based; outline: as §2
3T3-L1 [20] = test: Activation of AMPK in mouse 3T3L1 cells assessed as increase of ADP/ATP ratio level after 2 hrs by spectrophotometric analysis; format: cell-based; outline: as §2
C2C12 [21] = test: Activation of AMPK in mouse C2C12 cells assessed as increase of ADP/ATP ratio level after 2 hrs by spectrophotometric analysis; format: cell-based; outline: as §2
Rattus norvegicus [22] = species on record: Rattus norvegicus; test: Inhibition of rat liver mitochondrial respiratory chain complex 1 assessed as reduction of oxygen consumption at stage 4 at 10 uM in presence of glutamate and ADP
Outline: (§3)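 Liver mitochondria from Wistar rats were isolated by differential centrifugation in sucrose/Tris-MOPS/EGTA at pH 7.4, with respiratory control ratio 5−7. O2 uptake was measured with a Clark electrode, State 3/4 induced by 100 μM ADP. Complex I substrate was 5 mM glutamate plus 2.5 mM malate; complex II substrate was 5 mM succinate plus 2 μM rotenone. Dose−response run; mean ± SE, n = 3.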

Rattus norvegicus [23] = species on record: Rattus norvegicus; test: Inhibition of rat liver mitochondrial respiratory chain complex 1 assessed as reduction of oxygen consumption at stage 4 in presence of glutamate and malate; outline: as §3
Rattus norvegicus [24] = species on record: Rattus norvegicus; test: Inhibition of rat liver mitochondrial respiratory chain complex 2 assessed as reduction of oxygen consumption at stage 4 in presence of succinate and rotenone; outline: as §3
[25] = target: AMP-activated protein kinase, AMPK (Homo sapiens) (UniProt P54646+O43741+P54619+Q9UGJ0+Q9Y478+Q13131+Q9UGI9); test: Activation of AMPK in LKB1-deficient human HeLa cells at 10 to 100 uM after 1 hr by Western blot analysis; format: cell-based
H4IIE [26] = test: Increase of AMPK phosphorylation at Thr172 in rat H4IIE cells at 5 to 10 uM after 1 hr by ELISA; format: cell-based
Outline: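 Confluent H4IIE cells in 96-well plates were starved overnight in serum-free DMEM (1 g/L glucose), then treated 1 h at 37 °C. Cells were fixed in 4% formaldehyde and endogenous peroxidase quenched with H2O2. Plates were blocked with 10% FBS and probed overnight at 4 °C with anti-p-AMPKα (Thr172), then with HRP secondary and TMB read-out. Mean ± SE, n = 4; Dunnett's test against basal.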

[27] = target: 5'-AMP-activated protein kinase catalytic subunit alpha-1 (Rattus norvegicus) (UniProt P54645); test: Increase of AMPKalpha phosphorylation at Thr172 in rat H4IIE cells after 1 hr by Western blot analysis; format: cell-based
Outline: (§4)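 H4IIE cells grown in 1 g/L glucose DMEM, serum-starved overnight, then treated 1 h; 2 mM AICAR served as reference. Lysates (50−100 μg protein) were run on 7.5% SDS-PAGE and immunoblotted for p-AMPKα (Thr172), p-ACC (Ser79), total AMPKα and total ACC.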

[28] = target: 5'-AMP-activated protein kinase catalytic subunit alpha-1 (Rattus norvegicus) (UniProt P54645); test: Activation of AMPKalpha in rat H4IIE cells assessed as ACC phosphorylation at Ser79 after 1 hr by Western blot analysis; format: cell-based; outline: as §4
[29] = target: 5'-AMP-activated protein kinase catalytic subunit alpha-1 (Rattus norvegicus) (UniProt P54645); test: Increase of AMPKalpha phosphorylation at Thr172 in rat H4IIE cells at 0.3 uM after […] by Western blot analysis; format: cell-based
[30] = target: 5'-AMP-activated protein kinase catalytic subunit alpha-1 (Mus musculus) (UniProt Q5EG47); test: Increase of AMPKalpha phosphorylation at Thr172 in mouse 3T3L1 cells at 10 uM after 2 hrs by Western blot analysis; format: cell-based; conditions: 3T3-L1
Outline: (§5)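 Cells were starved, then treated 2 h with 2 mM AICAR as reference. C2C12 cells were myotubes differentiated 4 days in 2% horse serum. 3T3-L1 cells were adipocytes differentiated with insulin, dexamethasone and IBMX and used at days 10−14. Lysates were immunoblotted on 7.5% SDS-PAGE for p-AMPKα (Thr172), p-ACC (Ser79), total AMPKα and total ACC.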

[31] = target: 5'-AMP-activated protein kinase catalytic subunit alpha-1 (Mus musculus) (UniProt Q5EG47); test: Increase of AMPKalpha phosphorylation at Thr172 in mouse C2C12 cells at 5 uM after 2 hrs by Western blot analysis; format: cell-based; outline: as §5
Mus musculus [32] = test: Activation of AMPK in C57BL/6J mouse liver at 200 mg/kg, po after 2 hrs by Western blot analysis; format: functional, organism-based; design: dose 200 mg/kg; outline: as §1
Mus musculus [33] = test: Activation of AMPK in C57BL/6J mouse skeletal muscle assessed as increase of PGC-1alpha transcription at 100 to 200 mg/kg, po after 2 hrs by RT-qPCR analysis; conditions: Muscle tissue
Mus musculus [34] = test: Activation of AMPK in C57BL/6J mouse skeletal muscle assessed as increase of PGC-1alpha transcription at 500 mg/kg, sc after 2 hrs by RT-qPCR analysis; conditions: Muscle tissue

5'-AMP-activated protein kinase catalytic subunit alpha-1 (Rattus norvegicus), sequence (P54645 whole entry): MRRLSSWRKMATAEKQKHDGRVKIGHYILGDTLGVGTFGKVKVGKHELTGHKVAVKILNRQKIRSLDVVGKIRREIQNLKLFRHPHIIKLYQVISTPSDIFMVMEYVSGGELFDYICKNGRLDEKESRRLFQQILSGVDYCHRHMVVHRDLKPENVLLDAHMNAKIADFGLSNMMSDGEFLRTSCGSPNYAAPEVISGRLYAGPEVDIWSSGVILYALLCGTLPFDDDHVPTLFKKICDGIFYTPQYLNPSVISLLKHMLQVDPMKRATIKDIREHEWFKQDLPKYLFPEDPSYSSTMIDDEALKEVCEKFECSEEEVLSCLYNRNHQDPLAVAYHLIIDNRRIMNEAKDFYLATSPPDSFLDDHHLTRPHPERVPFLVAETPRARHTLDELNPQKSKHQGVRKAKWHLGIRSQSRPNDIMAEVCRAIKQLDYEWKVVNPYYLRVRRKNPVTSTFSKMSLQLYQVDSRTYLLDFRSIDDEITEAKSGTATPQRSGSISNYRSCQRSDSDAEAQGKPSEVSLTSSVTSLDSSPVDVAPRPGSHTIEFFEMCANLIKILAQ
5'-AMP-activated protein kinase catalytic subunit alpha-1 (Mus musculus), sequence (Q5EG47 whole entry): as the sequence (P54645 whole entry) above, with T269A, E518D counted along it

inhibition (Rattus norvegicus [24]): inactive
Activity [25]: Active
Activity [27]: Dose-dependent effect
Activity [28]: Dose-dependent effect
Activity [29]: Active
Activity [30]: Active
Activity [31]: Active
SMILES: C=C(C)[C@@H]1C[C@@]2(C)C(=CC1=O)CC[C@@H](OC(=O)/C(C)=C\C)[C@@H]2C
Activity (Mus musculus [1]): Active
Activity (Mus musculus [2]): Active
Activity (Mus musculus [3]): Active
Activity (Mus musculus [4]): Active
Activity (Mus musculus [5]): Active
Activity (Mus musculus [6]): Active
Activity (H4IIE [7]): Dose-dependent effect
Activity (3T3-L1 [8]): Dose-dependent effect
Activity (C2C12 [9]): Dose-dependent effect
Activity (H4IIE [10]): Dose-dependent effect
Activity (3T3-L1 [11]): Dose-dependent effect
Activity (C2C12 [12]): Dose-dependent effect
Activity (H4IIE [13]): Dose-dependent effect
Activity (3T3-L1 [14]): Dose-dependent effect
Activity (C2C12 [15]): Dose-dependent effect
Activity (H4IIE [16]): Dose-dependent effect
Activity (3T3-L1 [17]): Dose-dependent effect
Activity (C2C12 [18]): Dose-dependent effect
Activity (H4IIE [19]): Dose-dependent effect
Activity (3T3-L1 [20]): Dose-dependent effect
Activity (C2C12 [21]): Dose-dependent effect
inhibition (Rattus norvegicus [22]): Active
inhibition (Rattus norvegicus [23]): Dose-dependent effect
Activity (H4IIE [26]): Active
Activity (Mus musculus [32]): Active
Activity (Mus musculus [33]): Active

SMILES: C/C=C(/C)C(=O)O[C@@H]1CCC2=CC(=O)C(=C(C)C)C[C@]2(C)[C@H]1C
Activity (H4IIE [26]): Active

SMILES: NC(=O)c1ncn([C@@H]2O[C@H](CO)[C@@H](O)[C@H]2O)c1N
Activity (Mus musculus [34]): Active
